# From PMC3346673 (Toxicological and environmental chemistry, 2012)
# Like-named read-outs stand apart in the source and are kept apart here.
# Tests used:
# [1] = system: rats; assay: 28 day repeated oral dose toxicity study with clinical chemistry and hematology; format: in vivo, rat (Wistar); settings: for Ca^2+ / Cl^− / HCT / HGB / K^+ / Mg^2+ / Na^+ / Phosphorus / RBC: mean
# In short: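 Male and female Wistar rats, 10 of each sex per group, gavaged daily for 28 days with the test compound suspended in corn oil at 0, 0.1, 0.5 or 1.0 g kg−1 body weight day−1.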
# [2] = Oral absorption, plasma pharmacokinetics after oral gavage; format: in vivo, rat (Sprague-Dawley); settings: for Tmax / half-life: male, Sprague-Dawley, rat, plasma, po
# [3] = Oxygen radical absorbance capacity; settings: Trolox equivalency
# [4] = system: rats; assay: Oral up/down LD-50 determination, gavage in corn oil; format: in vivo, rat (Wistar)
# In short: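 Up/down design in 3 female Wistar rats (206–208 g). Test compound was suspended in corn oil and given by gavage, three times daily to reach the top level. Testing stopped at 5 g kg−1 body weight.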
# [5] = system: rats injected with lethal doses of mercury chloride; assay: Survival of young rats after lethal doses of mercury chloride; format: in vivo, rat (Sprague-Dawley)
# In short: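 Thirty-six young male Sprague-Dawley rats (225–245 g) were split into three groups of 12. They received HgCl2 sc under the right abdominal skin at 1.0, 2.0 or 14 mg kg−1. Six per group then got test compound sc on the left side 20–25 min later in isotonic 25% DMSO:75% PBS: 528 micromoles for the two lower doses, 880 micromoles for the top dose.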
# [6] = Metabolic profiling with rat liver microsomes; format: in vitro ADME; settings: incubation with rat liver microsomes, MS identification
# In short: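 Test compound incubated with human or rat liver microsomes. Products separated by HPLC and identified by electrospray MS and MS:MS, using information-dependent acquisition on the parent ion, enhanced product ion scans, and linear ion trap scanning of trapped fragments.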
# [7] = Endotoxin activity; settings: 1 mg mL^−1, tested undiluted to 1:512 dilution
# [8] = system: rats injected with HgCl2; format: in vivo, rat (Harlan Sprague-Dawley); settings: for mercury concentration in feces / mercury concentration in urine: 5 day collection, mean ± SEM
# In short: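 Mature male Harlan Sprague-Dawley rats (389–397 g), four groups of six, housed in pairs. HgCl2 was given sc at 4.06 mg kg−1 in saline under brief isoflurane. Test compound (42.3 mg kg−1, DMSO plus PBS) was given sc 20–30 min later. Non-recipients got saline, so each rat had two injections. Rats were weighed before treatment and before day-6 sacrifice; organs were blotted and weighed. Behaviour was recorded.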
# [9] = system: Escherichia coli strain WP2 uvrA; assay: Ames test for mutagenic activity; format: cell-based; settings: reversion of mutations in the tryptophan operon
# [10] = 0.1, 0.5 and 1.0 g kg^−1 day^−1 gavage, 28 days
# [11] = females, 100 mg kg^−1, end of 28 day daily dosing
# [12] = females, 500 mg kg^−1, end of 28 day daily dosing
# [13] = females, 1000 mg kg^−1, end of 28 day daily dosing
# [14] = males, 100 mg kg^−1, end of 28 day daily dosing
# [15] = males, 500 mg kg^−1, end of 28 day daily dosing
# [16] = males, 1000 mg kg^−1, end of 28 day daily dosing
# [17] = Group 2 NBMI only, sc 42.3 mg kg^−1, mean ± St Dev
# [18] = Group 4 HgCl2 (4.06 mg kg^−1 sc) + NBMI (42.3 mg kg^−1 sc), mean ± St Dev
structure (smiles),measurement,setting,value
"O=C(NCCS)c1cccc(C(=O)NCCS)c1 [NBMI, N,N′-bis(2-mercaptoethyl)isophthalamide]",deaths and clinical signs,[1]; [10],"No deaths or abnormal weight loss, ataxia, loss of appetite"
same,microscopic and histological analysis of organs,[1]; [10],None of their organs displayed changes indicating toxic effects
same,spleen finding,[1]; [10],mild to moderate B-cell proliferation
same,Ca^2+,[1]; [11],10.78 mg/dL
same,Cl^−,[1]; [11],103 meq L^−1
same,HCT,[1]; [11],43.7%
same,HGB,[1]; [11],15.2 gm DL^−1
same,K^+,[1]; [11],4.81 meq L^−1
same,Mg^2+,[1]; [11],2.64 meq L^−1
same,Na^+,[1]; [11],142 meq L^−1
same,Phosphorus,[1]; [11],7.82 mg/dL
same,RBC,[1]; [11],8.0 mill UL^−1
same,Ca^2+,[1]; [12],10.89 mg/dL
same,Cl^−,[1]; [12],105 meq L^−1
same,HCT,[1]; [12],42%
same,HGB,[1]; [12],15 gm DL^−1
same,K^+,[1]; [12],5.08 meq L^−1
same,Mg^2+,[1]; [12],2.72 meq L^−1
same,Na^+,[1]; [12],143 meq L^−1
same,Phosphorus,[1]; [12],8.15 mg/dL
same,RBC,[1]; [12],8.0 mill UL^−1
same,Ca^2+,[1]; [13],10.84 mg/dL
same,Cl^−,[1]; [13],105 meq L^−1
same,HCT,[1]; [13],40%
same,HGB,[1]; [13],14 gm DL^−1
same,K^+,[1]; [13],4.89 meq L^−1
same,Mg^2+,[1]; [13],2.82 meq L^−1
same,Na^+,[1]; [13],144 meq L^−1
same,Phosphorus,[1]; [13],8.49 mg/dL
same,RBC,[1]; [13],7.6 mill UL^−1
same,Ca^2+,[1]; [14],10.64 mg/dL
same,Cl^−,[1]; [14],105 meq L^−1
same,HCT,[1]; [14],46.2%
same,HGB,[1]; [14],15.6 gm DL^−1
same,K^+,[1]; [14],4.83 meq L^−1
same,Mg^2+,[1]; [14],2.58 meq L^−1
same,Na^+,[1]; [14],143 meq L^−1
same,Phosphorus,[1]; [14],8.23 mg/dL
same,RBC,[1]; [14],8.7 mill UL^−1
same,Ca^2+,[1]; [15],10.6 mg/dL
same,Cl^−,[1]; [15],104 meq L^−1
same,HCT,[1]; [15],45.1%
same,HGB,[1]; [15],15.2 gm DL^−1
same,K^+,[1]; [15],5.03 meq L^−1
same,Mg^2+,[1]; [15],2.62 meq L^−1
same,Na^+,[1]; [15],144 meq L^−1
same,Phosphorus,[1]; [15],8.42 mg/dL
same,RBC,[1]; [15],8.3 mill UL^−1
same,Ca^2+,[1]; [16],10.53 mg/dL
same,Cl^−,[1]; [16],106 meq L^−1
same,HCT,[1]; [16],45.5%
same,HGB,[1]; [16],15.5 gm DL^−1
same,K^+,[1]; [16],5.15 meq L^−1
same,Mg^2+,[1]; [16],2.56 meq L^−1
same,Na^+,[1]; [16],143 meq L^−1
same,Phosphorus,[1]; [16],8.84 mg/dL
same,RBC,[1]; [16],8.5 mill UL^−1
same,Tmax,[2]; 7 mg/kg,2.3 ± 1.2 h
same,half-life,[2]; 7 mg/kg,328 ± 105 min
same,Tmax,[2]; 35 mg/kg,2.3 ± 1.2 h
same,half-life,[2]; 35 mg/kg,336 ± 61.2 min
same,absorbance of NBMI into plasma from oral dose,"[2]; oral 7 mg kg^−1, estimated against iv 1 mg kg^−1",13 ± 5.9%
same,absorbance of NBMI into plasma from oral dose,"[2]; oral 35 mg kg^−1, estimated against iv 1 mg kg^−1",15 ± 3.6%
same,ORAC score,[3],"199,000 Trolox units 100g^−1"
same,LD-50,"[4]; oral gavage in corn oil, female Wistar rats",> 5 g kg^−1 body weight
same,signs of toxicity in LD-50 study,"[4]; up to 5 g NBMI kg^−1 body weight, gavaged 3 times daily",no death or other signs of toxicity with the exception of some diarrhea
same,PERCENT SURVIVAL,"[5]; HgCl2 1 mg kg^−1 sc, NBMI 528 micromoles (150 mg) kg^−1 sc, 0 hrs",100%
same,PERCENT SURVIVAL,"[5]; HgCl2 1 mg kg^−1 sc, NBMI 528 micromoles (150 mg) kg^−1 sc, 6 hrs",100%
same,PERCENT SURVIVAL,"[5]; HgCl2 1 mg kg^−1 sc, NBMI 528 micromoles (150 mg) kg^−1 sc, 12 hrs",100%
same,PERCENT SURVIVAL,"[5]; HgCl2 1 mg kg^−1 sc, NBMI 528 micromoles (150 mg) kg^−1 sc, 24 hrs",100%
same,PERCENT SURVIVAL,"[5]; HgCl2 1 mg kg^−1 sc, NBMI 528 micromoles (150 mg) kg^−1 sc, 48 hrs",100%
same,PERCENT SURVIVAL,"[5]; HgCl2 1 mg kg^−1 sc, NBMI 528 micromoles (150 mg) kg^−1 sc, 72 hrs",100%
same,PERCENT SURVIVAL,"[5]; HgCl2 2 mg kg^−1 sc, NBMI 528 micromoles (150 mg) kg^−1 sc, 0 hrs",100%
same,PERCENT SURVIVAL,"[5]; HgCl2 2 mg kg^−1 sc, NBMI 528 micromoles (150 mg) kg^−1 sc, 6 hrs",100%
same,PERCENT SURVIVAL,"[5]; HgCl2 2 mg kg^−1 sc, NBMI 528 micromoles (150 mg) kg^−1 sc, 12 hrs",100%
same,PERCENT SURVIVAL,"[5]; HgCl2 2 mg kg^−1 sc, NBMI 528 micromoles (150 mg) kg^−1 sc, 24 hrs",100%
same,PERCENT SURVIVAL,"[5]; HgCl2 2 mg kg^−1 sc, NBMI 528 micromoles (150 mg) kg^−1 sc, 48 hrs",100%
same,PERCENT SURVIVAL,"[5]; HgCl2 2 mg kg^−1 sc, NBMI 528 micromoles (150 mg) kg^−1 sc, 72 hrs",100%
same,PERCENT SURVIVAL,"[5]; HgCl2 14 mg kg^−1 sc, NBMI 880 micromoles (250 mg) kg^−1 sc, 0 hrs",100%
same,PERCENT SURVIVAL,"[5]; HgCl2 14 mg kg^−1 sc, NBMI 880 micromoles (250 mg) kg^−1 sc, 6 hrs",100%
same,PERCENT SURVIVAL,"[5]; HgCl2 14 mg kg^−1 sc, NBMI 880 micromoles (250 mg) kg^−1 sc, 12 hrs",100%
same,PERCENT SURVIVAL,"[5]; HgCl2 14 mg kg^−1 sc, NBMI 880 micromoles (250 mg) kg^−1 sc, 24 hrs",100%
same,PERCENT SURVIVAL,"[5]; HgCl2 14 mg kg^−1 sc, NBMI 880 micromoles (250 mg) kg^−1 sc, 48 hrs",67%
same,PERCENT SURVIVAL,"[5]; HgCl2 14 mg kg^−1 sc, NBMI 880 micromoles (250 mg) kg^−1 sc, 72 hrs",67%
same,condition of the surviving rats on long term observation,[5]; surviving 16 rats from all groups observed for three months,No adverse effects were noted
same,metabolites detected,[6],only two NBMI modified structures
same,endotoxin content,[7],less than one
same,Body Mass Post Treatment,[8]; [17],374.4 ± 27.7 g
same,Organ Mass Brain (Post Treatment),[8]; [17],1.85 ± 0.04 g
same,Organ Mass Kidney (Post Treatment),[8]; [17],2.80 ± 0.56 g
same,Organ Mass Liver (Post Treatment),[8]; [17],11.7 ± 1.8 g
same,clinically observed toxic effects,[8]; Group 4 Hg + NBMI versus Hg Only,exhibited no signs of discomfort
same,Body Mass Post Treatment,[8]; [18],356.9 ± 46.8 g
same,Organ Mass Brain (Post Treatment),[8]; [18],1.88 ± 0.10 g
same,Organ Mass Kidney (Post Treatment),[8]; [18],3.88 ± 0.69 g
same,Organ Mass Liver (Post Treatment),[8]; [18],11.0 ± 2.1 g
same,mercury concentration in feces,[8]; Hg and NBMI group,23447±4877 Ppb
same,mercury concentration in urine,[8]; Hg and NBMI group,242±52.7 Ppb
same,mercury concentration in feces,[8]; NBMI Only group,110±30 Ppb
same,mercury concentration in urine,[8]; NBMI Only group,0.30±0.1 Ppb
same,effect on organ mercury levels,"[8]; single sc dose of NBMI, organs 5-6 days after injection",did not reduce the mercury levels in the organs
same,"mutagenicity, Ames analysis",[9],non-mutagenic
